Columns and labels:
[1] = system: Human immunodeficiency virus 1; assay: Antiviral activity against Human immunodeficiency virus 1 HXB2 expressing protease M5 mutant infected in human MT4 cells after 5 days by MTT assay; type: functional, organism-based; conditions: Human immunodeficiency virus 1, HXB2, MT4, 120 h
Outline: (§1)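 MT-4 cells (AIDS Research and Reference Reagent Program) exposed to 50% tissue culture infective doses (TCID₅₀) of virus with various concentrations of test compound for 5 days. MTT solution then added and absorbance measured. Mutant strains carry 10–17 resistance mutations with phenotypic resistance to marketed PIs; all include I84V except M7. IC₅₀ reported.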

[2] = Inhibition of Human immunodeficiency virus protease M10 mutant expressed in Escherichia coli using ArgGlu(EDANS)SerGlnAsnTyrProIleValGlnLys(DABCYL)Arg as substrate preincubated with compound for 0.5 to 1 min measured by fluorometric analysis at pH 6.5
[3] = system: Human immunodeficiency virus 1; assay: Antiviral activity against Human immunodeficiency virus 1 HXB2 expressing protease M9 mutant infected in human MT4 cells after 5 days by MTT assay; type: functional, organism-based; conditions: Human immunodeficiency virus 1, HXB2, MT4, 120 h
[4] = system: Human immunodeficiency virus 1; assay: Antiviral activity against Human immunodeficiency virus 1 HXB2 expressing protease M7 mutant infected in human MT4 cells after 5 days by MTT assay; type: functional, organism-based; conditions: Human immunodeficiency virus 1, HXB2, MT4, 120 h; outline: as §1
[5] = system: Human immunodeficiency virus 1; assay: Antiviral activity against Human immunodeficiency virus 1 HXB2 expressing protease M4 mutant infected in human MT4 cells after 5 days by MTT assay; type: functional, organism-based; conditions: Human immunodeficiency virus 1, HXB2, MT4, 120 h; outline: as §1
[6] = system: Human immunodeficiency virus 1; assay: Antiviral activity against Human immunodeficiency virus 1 HXB2 expressing protease M8 mutant infected in human MT4 cells after 5 days by MTT assay; type: functional, organism-based; conditions: Human immunodeficiency virus 1, HXB2, MT4, 120 h
[7] = system: Human immunodeficiency virus 1; assay: Antiviral activity against Human immunodeficiency virus 1 HXB2 expressing protease M10 mutant infected in human MT4 cells after 5 days by MTT assay; type: functional, organism-based; conditions: Human immunodeficiency virus 1, HXB2, MT4, 120 h
[8] = system: Human immunodeficiency virus 1; assay: Antiviral activity against Human immunodeficiency virus 1 HXB2 expressing protease M6 mutant infected in human MT4 cells after 5 days by MTT assay; type: functional, organism-based; conditions: Human immunodeficiency virus 1, HXB2, MT4, 120 h; outline: as §1
[9] = Inhibition of Human immunodeficiency virus protease M9 mutant expressed in Escherichia coli using ArgGlu(EDANS)SerGlnAsnTyrProIleValGlnLys(DABCYL)Arg as substrate preincubated with compound for 0.5 to 1 min measured by fluorometric analysis at pH 6.5
[10] = system: Human immunodeficiency virus 1; assay: Antiviral activity against Human immunodeficiency virus 1 HXB2 expressing wild type protease infected in human MT4 cells after 5 days by MTT assay; type: functional, organism-based; conditions: Human immunodeficiency virus 1, HXB2, MT4, 120 h
[11] = system: Human immunodeficiency virus 1; assay: Antiviral activity against Human immunodeficiency virus 1 HXB2 expressing protease M3 mutant infected in human MT4 cells after 5 days by MTT assay; type: functional, organism-based; conditions: Human immunodeficiency virus 1, HXB2, MT4, 120 h; outline: as §1
[12] = Inhibition of wild type Human immunodeficiency virus protease expressed in Escherichia coli using ArgGlu(EDANS)SerGlnAsnTyrProIleValGlnLys(DABCYL)Arg as substrate preincubated with compound for 0.5 to 1 min measured by fluorometric analysis at pH 6.5
[13] = Inhibition of Human immunodeficiency virus protease M8 mutant expressed in Escherichia coli using ArgGlu(EDANS)SerGlnAsnTyrProIleValGlnLys(DABCYL)Arg as substrate preincubated with compound for 0.5 to 1 min measured by fluorometric analysis at pH 6.5

| Compound | IC50 [1] [nM] | Ki [2] [nM] | IC50 [3] [nM] | IC50 [4] [nM] | IC50 [5] [nM] | IC50 [6] [nM] | IC50 [7] [nM] | IC50 [8] [nM] | Ki [9] [nM] | IC50 [10] [nM] | IC50 [11] [nM] | Ki [12] [nM] | Ki [13] [nM] |
| --- | --- | --- | --- | --- | --- | --- | --- | --- | --- | --- | --- | --- | --- |
| CNC(C)=C1C(=O)Nc2ccc(S(=O)(=O)N(CC(C)C)C[C@@H](O)[C@H](Cc3ccccc3)NC(=O)O[C@H]3CO[C@H]4OCC[C@H]43)cc21 (mixture of isomers) | 18 | < 1 | 17 | 5 | 16 | 29 | 56 | 20 | < 0.3 | 10 | 12 | < 0.1 |  |
| CC(C)CN(C[C@@H](O)[C@H](Cc1ccccc1)NC(=O)O[C@H]1CO[C@H]2OCC[C@H]21)S(=O)(=O)c1ccc2c(c1)C(=CNC1CCC1)C(=O)N2 (mixture of isomers) | 33 | 1.2 | 31 | 7 | 36 | 30 | 115 | 32 | < 0.3 | 17 | 31 | < 0.1 |  |
| CC(C)CN(C[C@@H](O)[C@H](Cc1ccccc1)NC(=O)O[C@H]1CO[C@H]2OCC[C@H]21)S(=O)(=O)c1ccc2c(c1)C(=CNCC(C)(C)C)C(=O)N2 (mixture of isomers) | 7 | < 1 | 9.5 | 1.5 | 8.8 | 13 | 27 | 6 | < 0.3 | 4.5 | 8 | < 0.1 |  |
| CC(C)CNC=C1C(=O)Nc2ccc(S(=O)(=O)N(CC(C)C)C[C@@H](O)[C@H](Cc3ccccc3)NC(=O)O[C@H]3CO[C@H]4OCC[C@H]43)cc21 (mixture of isomers) | 9 | < 1 | 9.5 | 2.1 | 15 | 16 | 33 | 9 | < 0.3 | 7.5 | 8 | < 0.1 |  |
| CCCCNC=C1C(=O)Nc2ccc(S(=O)(=O)N(CC(C)C)C[C@@H](O)[C@H](Cc3ccccc3)NC(=O)O[C@H]3CO[C@H]4OCC[C@H]43)cc21 (mixture of isomers) | 18 | < 1 | 11 | 5 | 28 | 25 | 40 | 32 | < 0.3 | 13 | 15 | < 0.1 |  |
| COC(=O)N[C@H](C(=O)N[C@@H](Cc1ccccc1)[C@@H](O)CN(Cc1ccc(-c2ccccn2)cc1)NC(=O)[C@@H](NC(=O)OC)C(C)(C)C)C(C)(C)C [ATAZANAVIR] | 280 | 171 | 2500 | 105 | 600 | 750 | 3300 | 430 | 84 | 3.5 | 350 | < 0.1 | 2.8 |
| CC(C)CN(C[C@@H](O)[C@H](Cc1ccccc1)NC(=O)O[C@H]1CO[C@H]2OCC[C@H]21)S(=O)(=O)c1ccc(N)cc1 | 22 | 1 | 25 | 3.2 | 30 | 16 | 130 | 10 | < 0.3 | 3 | 11 | < 0.1 | 0.25 |
| CC(N)=C1C(=O)Nc2ccc(S(=O)(=O)N(CC(C)C)C[C@@H](O)[C@H](Cc3ccccc3)NC(=O)O[C@H]3CO[C@H]4OCC[C@H]43)cc21 (mixture of isomers) | 75 | < 1 | 60 | 30 | 70 | 70 | 60 | 65 | < 0.3 | 64 | 70 | < 0.1 |  |
| CC(C)CN(C[C@@H](O)[C@H](Cc1ccccc1)NC(=O)O[C@H]1CO[C@H]2OCC[C@H]21)S(=O)(=O)c1ccc2c(c1)CCN2 | 120 | 10 | 190 | 7.5 | 175 | 107 | 1700 | 30 | 1.5 | 3.9 | 80 | 0.12 | 0.63 |
| CC(C)CN(C[C@@H](O)[C@H](Cc1ccccc1)NC(=O)O[C@H]1CO[C@H]2OCC[C@H]21)S(=O)(=O)c1ccc2c(c1)C(=CNCCC(C)(C)C)C(=O)N2 (mixture of isomers) | 17 | < 1 |  | 3.2 | 25 | 23 | 32 | 24 | < 0.3 | 11 | 19 | < 0.1 |  |

Reference: ChEMBL document CHEMBL2057112, “Enamino-oxindole HIV protease inhibitors” (Bioorg Med Chem Lett, 2012)
